According to ChEMBL document CHEMBL1250525, “Structure-activity relationships in 1,4-benzodioxan-related compounds. 10. Novel α1-adrenoreceptor antagonists related to openphendioxan: synthesis, biological evaluation, and α1d computational study” (Bioorg Med Chem, 2010):

These compounds were tested against T1, Alpha-1D adrenergic receptor (Rattus norvegicus) (UniProt P23944) (assay: Antagonist activity at adrenergic Alpha-1D receptor in Wistar rat thoracic aorta assessed as inhibition of (-)-noradrenaline-indcuced contraction).
T1 sequence (whole entry): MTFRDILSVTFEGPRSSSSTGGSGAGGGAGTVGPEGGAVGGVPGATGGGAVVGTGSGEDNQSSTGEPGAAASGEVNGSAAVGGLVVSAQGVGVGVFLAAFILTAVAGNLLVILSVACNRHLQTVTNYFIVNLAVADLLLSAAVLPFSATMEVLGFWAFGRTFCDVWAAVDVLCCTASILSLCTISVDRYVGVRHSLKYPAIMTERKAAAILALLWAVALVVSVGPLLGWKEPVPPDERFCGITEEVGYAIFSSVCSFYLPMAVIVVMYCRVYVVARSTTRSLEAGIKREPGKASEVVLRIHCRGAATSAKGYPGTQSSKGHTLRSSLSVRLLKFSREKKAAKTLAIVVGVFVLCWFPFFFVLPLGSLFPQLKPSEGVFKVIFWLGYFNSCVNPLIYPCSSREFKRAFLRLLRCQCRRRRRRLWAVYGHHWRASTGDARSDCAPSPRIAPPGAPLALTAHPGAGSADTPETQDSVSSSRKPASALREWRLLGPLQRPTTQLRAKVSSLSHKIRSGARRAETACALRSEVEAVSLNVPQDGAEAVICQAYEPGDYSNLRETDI
Assay type: functional, tissue-based

| Structure (SMILES) | pKb |
| --- | --- |
| COc1cccc(OC)c1CCCNCCOc1ccccc1OCc1ccccc1 | 8.12 |
| CCOc1cccc(OCC)c1OCCNCCOc1ccccc1OCc1ccccc1 | 8.03 |
| Clc1cccc(Cl)c1OCCNCCOc1ccccc1OCc1ccccc1 | 8.02 |
| Oc1cccc(O)c1OCCNCCOc1ccccc1OCc1ccccc1 | 7.44 |
| CCOc1ccccc1OCCNCCOc1ccccc1OCc1ccccc1 | 8.35 |
| COc1ccccc1OCCNCCOc1ccccc1OCc1ccccc1 | 8.08 |
| COc1cccc(OC)c1SCCNCCOc1ccccc1OCc1ccccc1 | 9.47 |
| COc1cccc([N+](=O)[O-])c1OCCNCCOc1ccccc1OCc1ccccc1 | 8.92 |
| Cc1cccc(C)c1OCCNCCOc1ccccc1OCc1ccccc1 | 7.59 |
| COc1cccc(OC)c1[S+]([O-])CCNCCOc1ccccc1OCc1ccccc1 (stereo not given) | 7.49 |
| COc1cccc(C)c1OCCNCCOc1ccccc1OCc1ccccc1 | 8.36 |
| c1ccc(COc2ccccc2OCCNCCOc2ccccc2)cc1 | 7.32 |
| COc1cccc(Cl)c1OCCNCCOc1ccccc1OCc1ccccc1 | 8.74 |

The compounds below were run against T2, Alpha-1B adrenergic receptor (Rattus norvegicus) (UniProt P15823) (assay: Antagonist activity at adrenergic Alpha-1B receptor in Wistar rat spleen assessed as inhibition of […]-indcuced contraction).
T2 sequence (whole entry): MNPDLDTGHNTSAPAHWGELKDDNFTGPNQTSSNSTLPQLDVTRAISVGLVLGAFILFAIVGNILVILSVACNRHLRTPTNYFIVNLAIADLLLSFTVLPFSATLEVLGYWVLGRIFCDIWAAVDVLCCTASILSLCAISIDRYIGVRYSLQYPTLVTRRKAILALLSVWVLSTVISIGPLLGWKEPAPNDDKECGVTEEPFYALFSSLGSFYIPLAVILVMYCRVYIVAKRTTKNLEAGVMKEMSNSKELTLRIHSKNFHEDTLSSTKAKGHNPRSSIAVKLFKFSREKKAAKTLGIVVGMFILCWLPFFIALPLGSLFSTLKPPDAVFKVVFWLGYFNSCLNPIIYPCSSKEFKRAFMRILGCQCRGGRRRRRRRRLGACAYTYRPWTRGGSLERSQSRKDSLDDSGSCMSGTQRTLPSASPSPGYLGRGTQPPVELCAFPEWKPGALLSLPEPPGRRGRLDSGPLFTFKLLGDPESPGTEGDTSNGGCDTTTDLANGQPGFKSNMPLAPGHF
Assay type: functional, tissue-based

| Structure (SMILES) | pKb |
| --- | --- |
| COc1cccc(OC)c1CCCNCCOc1ccccc1OCc1ccccc1 | 7.34 |
| CCOc1cccc(OCC)c1OCCNCCOc1ccccc1OCc1ccccc1 | 8.57 |
| Clc1cccc(Cl)c1OCCNCCOc1ccccc1OCc1ccccc1 | 7.75 |
| Oc1cccc(O)c1OCCNCCOc1ccccc1OCc1ccccc1 | 7.02 |
| CCOc1ccccc1OCCNCCOc1ccccc1OCc1ccccc1 | 7.94 |
| COc1ccccc1OCCNCCOc1ccccc1OCc1ccccc1 | 7.89 |
| COc1cccc(OC)c1SCCNCCOc1ccccc1OCc1ccccc1 | 8.57 |
| COc1cccc([N+](=O)[O-])c1OCCNCCOc1ccccc1OCc1ccccc1 | 8.19 |
| Cc1cccc(C)c1OCCNCCOc1ccccc1OCc1ccccc1 | 7.78 |
| COc1cccc(OC)c1[S+]([O-])CCNCCOc1ccccc1OCc1ccccc1 (stereo not given) | 7.65 |
| COc1cccc(C)c1OCCNCCOc1ccccc1OCc1ccccc1 | 7.91 |
| c1ccc(COc2ccccc2OCCNCCOc2ccccc2)cc1 | 7.74 |
| COc1cccc(Cl)c1OCCNCCOc1ccccc1OCc1ccccc1 | 7.84 |

These compounds were tested against T3, Alpha-1B adrenergic receptor (Homo sapiens, UniProt P35368) (assay: Displacement of [3H]prazosin from human adrenergic Alpha-1B expressed in CHO cells).
T3 sequence (P35368 whole entry): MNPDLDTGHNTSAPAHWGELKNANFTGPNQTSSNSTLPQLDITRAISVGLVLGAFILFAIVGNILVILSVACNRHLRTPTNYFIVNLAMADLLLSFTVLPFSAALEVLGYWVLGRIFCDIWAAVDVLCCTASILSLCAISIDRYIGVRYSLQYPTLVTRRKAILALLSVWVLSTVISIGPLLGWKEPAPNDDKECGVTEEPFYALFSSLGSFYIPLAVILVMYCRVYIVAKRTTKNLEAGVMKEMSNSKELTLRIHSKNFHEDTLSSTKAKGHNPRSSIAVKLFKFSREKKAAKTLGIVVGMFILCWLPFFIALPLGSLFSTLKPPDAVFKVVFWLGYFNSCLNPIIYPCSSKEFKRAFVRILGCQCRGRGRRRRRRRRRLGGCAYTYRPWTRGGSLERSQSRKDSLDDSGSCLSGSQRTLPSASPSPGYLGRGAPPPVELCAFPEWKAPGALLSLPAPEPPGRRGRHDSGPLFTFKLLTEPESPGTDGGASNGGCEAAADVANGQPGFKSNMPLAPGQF
Assay type: cell-based
Summary of the method: (§1)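 Membranes (30 µg protein) from CHO cells stably expressing each cloned human α1 subtype, labelled with [3H]prazosin. Nonspecific binding with 10 µM phentolamine. Stopped with ice-cold Tris–HCl and filtration on 0.2% polyethyleneimine-treated glass-fibre filters. Ki from IC50 by Cheng–Prusoff, nonlinear fitting. Mean ± SE of 2–3 experiments in triplicate.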

| Structure (SMILES) | Ki [nM] |
| --- | --- |
| COc1cccc(OC)c1CCCNCCOc1ccccc1OCc1ccccc1 | 6.92 |
| CCOc1cccc(OCC)c1OCCNCCOc1ccccc1OCc1ccccc1 | 0.794 |
| Clc1cccc(Cl)c1OCCNCCOc1ccccc1OCc1ccccc1 | 79.4 |
| Oc1cccc(O)c1OCCNCCOc1ccccc1OCc1ccccc1 | 100 |
| CCOc1ccccc1OCCNCCOc1ccccc1OCc1ccccc1 | 12.6 |
| COc1ccccc1OCCNCCOc1ccccc1OCc1ccccc1 | 20 |
| COc1cccc(OC)c1SCCNCCOc1ccccc1OCc1ccccc1 | 0.501 |
| COc1cccc([N+](=O)[O-])c1OCCNCCOc1ccccc1OCc1ccccc1 | 5.01 |
| Cc1cccc(C)c1OCCNCCOc1ccccc1OCc1ccccc1 | 100 |
| COc1cccc(OC)c1[S+]([O-])CCNCCOc1ccccc1OCc1ccccc1 (stereo not given) | 15.8 |
| COc1cccc(C)c1OCCNCCOc1ccccc1OCc1ccccc1 | 5.01 |
| c1ccc(COc2ccccc2OCCNCCOc2ccccc2)cc1 | 100 |
| COc1cccc(Cl)c1OCCNCCOc1ccccc1OCc1ccccc1 | 7.94 |

What follows are compounds tested against T4, Alpha-1A adrenergic receptor (Rattus norvegicus) (UniProt P43140) (assay: Antagonist activity at adrenergic alpha1A receptor in Wistar rat vas deference assessed as inhibition of (-)-noradrenaline-indcuced contraction).
T4 sequence (whole entry): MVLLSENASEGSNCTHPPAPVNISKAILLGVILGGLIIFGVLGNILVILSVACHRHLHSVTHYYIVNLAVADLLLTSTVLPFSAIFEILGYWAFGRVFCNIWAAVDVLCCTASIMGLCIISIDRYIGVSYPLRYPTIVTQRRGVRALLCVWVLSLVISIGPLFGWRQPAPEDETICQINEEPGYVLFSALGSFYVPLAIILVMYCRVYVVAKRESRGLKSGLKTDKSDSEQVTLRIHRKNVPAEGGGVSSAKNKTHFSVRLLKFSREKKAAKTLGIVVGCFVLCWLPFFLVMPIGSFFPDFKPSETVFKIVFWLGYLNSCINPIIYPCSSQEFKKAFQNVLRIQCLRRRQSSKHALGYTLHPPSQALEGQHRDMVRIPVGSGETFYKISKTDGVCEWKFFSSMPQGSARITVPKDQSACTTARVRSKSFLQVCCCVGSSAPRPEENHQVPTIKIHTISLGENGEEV
Assay type: functional
Summary of the method: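 Tissue in Tyrode with 0.1 µM cocaine, equilibrated 60 min with washes every 15 min, primed twice with 10 µM noradrenaline. A noradrenaline curve gave the basal response. Antagonist 30 min, then 30 min washing, then a new agonist curve.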

| Structure (SMILES) | pKb |
| --- | --- |
| COc1cccc(OC)c1CCCNCCOc1ccccc1OCc1ccccc1 | 7.8 |
| CCOc1cccc(OCC)c1OCCNCCOc1ccccc1OCc1ccccc1 | 7.92 |
| Clc1cccc(Cl)c1OCCNCCOc1ccccc1OCc1ccccc1 | 6.57 |
| Oc1cccc(O)c1OCCNCCOc1ccccc1OCc1ccccc1 | 7.44 |
| CCOc1ccccc1OCCNCCOc1ccccc1OCc1ccccc1 | 8.03 |
| COc1ccccc1OCCNCCOc1ccccc1OCc1ccccc1 | 7.95 |
| COc1cccc(OC)c1SCCNCCOc1ccccc1OCc1ccccc1 | 8.74 |
| COc1cccc([N+](=O)[O-])c1OCCNCCOc1ccccc1OCc1ccccc1 | 8.41 |
| Cc1cccc(C)c1OCCNCCOc1ccccc1OCc1ccccc1 | 7.33 |
| COc1cccc(OC)c1[S+]([O-])CCNCCOc1ccccc1OCc1ccccc1 (stereo not given) | 7.95 |
| COc1cccc(C)c1OCCNCCOc1ccccc1OCc1ccccc1 | 8.35 |
| c1ccc(COc2ccccc2OCCNCCOc2ccccc2)cc1 | 7.65 |
| COc1cccc(Cl)c1OCCNCCOc1ccccc1OCc1ccccc1 | 8.16 |

The compounds below were run against T5, Alpha-1A adrenergic receptor (Homo sapiens, UniProt P35348) (assay: Displacement of [3H]prazosin from human adrenergic alpha1A expressed in CHO cells).
T5 sequence (P35348 whole entry): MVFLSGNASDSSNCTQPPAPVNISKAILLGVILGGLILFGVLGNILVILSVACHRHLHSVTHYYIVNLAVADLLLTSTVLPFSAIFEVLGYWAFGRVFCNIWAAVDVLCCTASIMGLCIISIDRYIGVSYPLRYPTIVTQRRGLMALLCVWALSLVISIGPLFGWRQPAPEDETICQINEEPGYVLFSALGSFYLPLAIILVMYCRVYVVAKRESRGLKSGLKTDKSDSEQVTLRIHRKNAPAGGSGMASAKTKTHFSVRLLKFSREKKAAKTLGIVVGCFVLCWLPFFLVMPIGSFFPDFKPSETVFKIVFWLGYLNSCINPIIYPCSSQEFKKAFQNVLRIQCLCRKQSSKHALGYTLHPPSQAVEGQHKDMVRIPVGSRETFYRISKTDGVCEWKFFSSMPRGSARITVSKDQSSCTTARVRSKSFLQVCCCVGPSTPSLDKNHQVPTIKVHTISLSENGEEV
Assay type: cell-based
Summary of the method: as §1

| Structure (SMILES) | Ki [nM] |
| --- | --- |
| COc1cccc(OC)c1CCCNCCOc1ccccc1OCc1ccccc1 | 9.77 |
| CCOc1cccc(OCC)c1OCCNCCOc1ccccc1OCc1ccccc1 | 3.16 |
| Clc1cccc(Cl)c1OCCNCCOc1ccccc1OCc1ccccc1 | 6.31 |
| Oc1cccc(O)c1OCCNCCOc1ccccc1OCc1ccccc1 | 5.01 |
| CCOc1ccccc1OCCNCCOc1ccccc1OCc1ccccc1 | 2 |
| COc1ccccc1OCCNCCOc1ccccc1OCc1ccccc1 | 3.16 |
| COc1cccc(OC)c1SCCNCCOc1ccccc1OCc1ccccc1 | 3.16 |
| COc1cccc([N+](=O)[O-])c1OCCNCCOc1ccccc1OCc1ccccc1 | 1.12 |
| Cc1cccc(C)c1OCCNCCOc1ccccc1OCc1ccccc1 | 7.94 |
| COc1cccc(OC)c1[S+]([O-])CCNCCOc1ccccc1OCc1ccccc1 (stereo not given) | 20 |
| COc1cccc(C)c1OCCNCCOc1ccccc1OCc1ccccc1 | 2.51 |
| c1ccc(COc2ccccc2OCCNCCOc2ccccc2)cc1 | 10 |
| COc1cccc(Cl)c1OCCNCCOc1ccccc1OCc1ccccc1 | 2.51 |
